Test results: EPA's CvTdb concentration-time database

Tests used:
[1] = tested on: Rat; experiment: concentration in plasma after dosing; conditions: dosed: 2-Hydroxy-4-methoxybenzophenone, 8 mg/kg, iv, Male, F344
[2] = tested on: Mouse; experiment: concentration in plasma after dosing; conditions: 0.25 h; dosed: 2-Hydroxy-4-methoxybenzophenone; 50 mg/kg; iv; Female; B6C3F1
[3] = tested on: Mouse; experiment: concentration in plasma after dosing; conditions: 10 min; dosed: 2-Hydroxy-4-methoxybenzophenone; 50 mg/kg; iv; Female; B6C3F1
[4] = tested on: Mouse; experiment: concentration in plasma after dosing; conditions: 10 min; dosed: 2-Hydroxy-4-methoxybenzophenone; 50 mg/kg; iv; Female; B6C3F1; remark: listed apart in the source
[5] = tested on: Rat; experiment: concentration in plasma after dosing; conditions: 2.5 min; dosed: 2-Hydroxy-4-methoxybenzophenone; 500 mg/kg; oral; Female; F344
[6] = tested on: Mouse; experiment: concentration in plasma after dosing; conditions: 10 min; dosed: 2-Hydroxy-4-methoxybenzophenone; 500 mg/kg; oral; Female; B6C3F1
[7] = tested on: Mouse; experiment: concentration in plasma after dosing; conditions: 2 h; dosed: 2-Hydroxy-4-methoxybenzophenone; 500 mg/kg; oral; Male; B6C3F1
[8] = tested on: Rat; experiment: concentration in plasma after dosing; conditions: dosed: Nitrite, 20 mg/kg, iv, Male, F344
[9] = tested on: Rat; experiment: concentration in plasma after dosing; conditions: 5 min; dosed: Nitrite; 40 mg/kg; oral; Female; F344
[10] = tested on: Rat; experiment: concentration in brain after dosing; conditions: 6 h; dosed: Perfluorooctanoic acid; 80 mg/kg; oral; Female; Harlan Sprague Dawley
[11] = tested on: Rat; experiment: concentration in brain after dosing; conditions: 3 h; dosed: Perfluorooctanoic acid; 12 mg/kg; oral; Male; Harlan Sprague Dawley
[12] = tested on: Rat; experiment: concentration in brain after dosing; conditions: 192 h; dosed: Perfluorooctanoic acid; 12 mg/kg; oral; Male; Harlan Sprague Dawley
[13] = tested on: Rat; experiment: concentration in liver after dosing; conditions: 6 h; dosed: Perfluorooctanoic acid; 80 mg/kg; oral; Female; Harlan Sprague Dawley
[14] = tested on: Rat; experiment: concentration in plasma after dosing; conditions: dosed: 678-39-7, 12 mg/kg, iv, Male, F344
[15] = tested on: Rat; experiment: concentration in kidney after dosing; conditions: 3 h; dosed: Perfluorooctanoic acid; 80 mg/kg; oral; Female; Harlan Sprague Dawley
[16] = tested on: Rat; experiment: concentration in kidney after dosing; conditions: 3 h; dosed: Fluorotelomer alcohol 8+2; 80 mg/kg; oral; Female; Harlan Sprague Dawley
[17] = tested on: Rat; experiment: concentration in kidney after dosing; conditions: 6 h; dosed: Fluorotelomer alcohol 8+2; 80 mg/kg; oral; Female; Harlan Sprague Dawley
[18] = tested on: Rat; experiment: concentration in plasma after dosing; conditions: 1.5 h; dosed: Potassium Perfluorobutane Sulfonate; 4 mg/kg; iv; Male; F344
[19] = tested on: Rat; experiment: concentration in kidney after dosing; conditions: 3 h; dosed: Potassium Perfluorobutane Sulfonate; 20 mg/kg; oral; Male; Harlan Sprague Dawley
[20] = tested on: Rat; experiment: concentration in kidney after dosing; conditions: 3 h; dosed: Potassium Perfluorobutane Sulfonate; 20 mg/kg; oral; Female; Harlan Sprague Dawley
[21] = tested on: Rat; experiment: concentration in kidney after dosing; conditions: 6 h; dosed: Potassium Perfluorobutane Sulfonate; 20 mg/kg; oral; Female; Harlan Sprague Dawley
[22] = tested on: Rat; experiment: concentration in plasma after dosing; conditions: 0.25 h; dosed: Potassium Perfluorobutane Sulfonate; 4 mg/kg; iv; Male; F344
[23] = tested on: rat; experiment: concentration in serum after dosing; conditions: dosed: benzo[a]pyrene, male, Wistar
[24] = tested on: human; experiment: amount in urine after dosing (umol)
Method in brief: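 Concentration-versus-time or amount-versus-time points were compiled from published in vivo toxicokinetic studies and from two structured collections. The studies were found by PubMed searching, classifier screening and manual review. Points were mostly digitised from plot screenshots with WebPlotDigitizer, otherwise copied from tables, and kept in the reported units. Dose, route, subject details and medium were curated by hand from each paper, and sampling and analytical methods follow each source and were often unreported.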

COc1ccc(C(=O)c2ccccc2)c(O)c1 [2-Hydroxy-4-methoxybenzophenone]
[1]
Conditions | concentration in plasma [µg/mL]
0.25 h | 2.37
2 h | 0.113

Conditions | concentration in plasma [µg/mL]
[2] | 4.68
[3] | 8.41
[4] | 11.5
[5] | 0.0128
[6] | 0.535
[7] | 0.0956

O=N[O-] [Nitrite]
[8]
Conditions | concentration in plasma [µg/mL]
1.5 h | 2
20 min | 2.6

Conditions | concentration in plasma [µg/mL]
[9] | 8.5

O=C(O)C(F)(F)C(F)(F)C(F)(F)C(F)(F)C(F)(F)C(F)(F)C(F)(F)F [Perfluorooctanoic acid]
Conditions | concentration in brain [ng/g] | concentration in kidney [ng/g] | concentration in liver [ng/g]
[10] | 3290 | – | –
[11] | 1330 | – | –
[12] | 543 | – | –
[13] | – | – | 130000
[15] | – | 321000 | –
[16] | – | 2010 | –
[17] | – | 2040 | –

[14]
Conditions | concentration in plasma [µg/mL]
0.25 h | 0.102
24 h | 0.607

O=S(=O)([O-])C(F)(F)C(F)(F)C(F)(F)C(F)(F)F.[K+] [Potassium Perfluorobutane Sulfonate]
Conditions | concentration in kidney [ng/g] | concentration in plasma [µg/mL]
[18] | – | 2.13
[19] | 27100 | –
[20] | 18600 | –
[21] | 587 | –
[22] | – | 17.9

c1ccc2c(c1)cc1ccc3cccc4ccc2c1c34 [benzo[a]pyrene]
[23]
Conditions | concentration in serum [µg/mL]
0.3352 h, 2 mg/kg, iv | 2.23
0.4717 h, 20 mg/kg, oral | 0.116
0.752 h, 2 mg/kg, iv | 1.02
1.006 h, 2 mg/kg, iv | 0.635
1.061 h, 20 mg/kg, oral | 0.486
1.985 h, 20 mg/kg, oral | 0.989
2.002 h, 2 mg/kg, iv | 0.0855
3.99 h, 20 mg/kg, oral | 0.936
4.005 h, 2 mg/kg, iv | 0.00448
5.975 h, 20 mg/kg, oral | 0.261
5.998 h, 2 mg/kg, iv | 0.00243
7.98 h, 20 mg/kg, oral | 0.086
8 h, 2 mg/kg, iv | 0.00204
9.966 h, 20 mg/kg, oral | 0.0168
24.02 h, 20 mg/kg, oral | 0.00138

CC(C)(C)O [tert-butyl alcohol]
amount in urine, [24], inhalation, duration: 4 hr
Conditions | dosed: ethyl tert-butyl ether | dosed: methyl tert-butyl ether
0 h, 4.5 ppm | – | 0.221
0 h, 40.6 ppm | 2.39 | –
0.1079 h, 38.7 ppm | – | 6.16
2 s, 4.5 ppm | 0.655 | –
5.895 h, 40.6 ppm | 5.98 | –
5.968 h, 4.5 ppm | 1.15 | –
6.052 h, 4.5 ppm | – | 0.993
6.07 h, 38.7 ppm | – | 7.53
11.89 h, 40.6 ppm | 5.18 | –
11.9 h, 4.5 ppm | – | 0.993
11.92 h, 38.7 ppm | – | 6.16
12.14 h, 4.5 ppm | 0.764 | –
17.89 h, 40.6 ppm | 3.59 | –
18.05 h, 4.5 ppm | 0.545 | 0.221
18.09 h, 38.7 ppm | – | 4.11
23.89 h, 40.6 ppm | 1.59 | –
23.9 h, 4.5 ppm | – | 0.221
23.95 h, 38.7 ppm | – | 2.74
24.02 h, 4.5 ppm | 0.545 | –
29.89 h, 40.6 ppm | 1.39 | –
30.05 h, 4.5 ppm | – | 0.221
30.12 h, 38.7 ppm | – | 4.11
30.19 h, 4.5 ppm | 0.273 | –
35.9 h, 4.5 ppm | – | 0.11
35.97 h, 38.7 ppm | – | 2.74
36.11 h, 40.6 ppm | 0.598 | –
42.11 h, 40.6 ppm | 0.598 | –
42.14 h, 38.7 ppm | – | 0.685
48.11 h, 40.6 ppm | 0.797 | –
48.29 h, 4.5 ppm | 0.0545 | –
54.17 h, 38.7 ppm | – | 0.685
71.95 h, 38.7 ppm | – | 0.685
72.05 h, 40.6 ppm | 0.199 | –

[24], dosed: methyl tert-butyl ether, oral
Conditions | amount in urine
0 h, 5 mg | 0.0137
5.859 h, 15 mg | 0.646
6.163 h, 5 mg | 0.274
12.01 h, 5 mg | 0.233
12.04 h, 15 mg | 0.568
17.9 h, 15 mg | 0.329
18.18 h, 5 mg | 0.123
24.08 h, 15 mg | 0.292
24.24 h, 5 mg | 0.0548
29.94 h, 15 mg | 0.214
30.19 h, 5 mg | 0.0685
36.12 h, 15 mg | 0.136
36.25 h, 5 mg | 0.0548
41.98 h, 15 mg | 0.138
42.1 h, 5 mg | 0.0137
48.05 h, 15 mg | 0.101
54.02 h, 15 mg | 0.143
